In ChEMBL document CHEMBL1140206 (J Med Chem, 2008):

Tests used:
[1] = target: Neuronal acetylcholine receptor; alpha4/beta2 (Rattus norvegicus, UniProt P09483+P12390); experiment: Displacement of [3H]epibatidine from rat recombinant alpha4beta2 nAChR expressed in HEK293 cells; type: cell-based
[2] = target: Neuronal acetylcholine receptor; alpha3/beta4 (Rattus norvegicus) (UniProt P04757+P12392); experiment: Agonist activity at rat alpha-3-beta-4 nAChR expressed in HEK293 cells by FMP assay relative to acetylcholine; type: functional, cell-based
Procedure, shortened: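 Stable HEK293 line; cells plated 16-24 h, washed, then loaded 30 min at 37 °C with FMP dye in Krebs buffer pH 7.4. Fluorescence (ex 530/em 560 nm) was read before and up to 1 min after agonist addition. Concentration-response curves used maximal responses, fitted to a Hill equation for EC50 and Rmax. Run in duplicate, at least three times.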

[3] = target: Neuronal acetylcholine receptor; alpha4/beta4 (Rattus norvegicus, UniProt P09483+P12392); experiment: Displacement of [3H]epibatidine from rat recombinant alpha-4-beta-4 nAChR expressed in HEK293 cells; type: cell-based
Chain of Neuronal acetylcholine receptor; alpha4/beta4 (P09483 whole entry): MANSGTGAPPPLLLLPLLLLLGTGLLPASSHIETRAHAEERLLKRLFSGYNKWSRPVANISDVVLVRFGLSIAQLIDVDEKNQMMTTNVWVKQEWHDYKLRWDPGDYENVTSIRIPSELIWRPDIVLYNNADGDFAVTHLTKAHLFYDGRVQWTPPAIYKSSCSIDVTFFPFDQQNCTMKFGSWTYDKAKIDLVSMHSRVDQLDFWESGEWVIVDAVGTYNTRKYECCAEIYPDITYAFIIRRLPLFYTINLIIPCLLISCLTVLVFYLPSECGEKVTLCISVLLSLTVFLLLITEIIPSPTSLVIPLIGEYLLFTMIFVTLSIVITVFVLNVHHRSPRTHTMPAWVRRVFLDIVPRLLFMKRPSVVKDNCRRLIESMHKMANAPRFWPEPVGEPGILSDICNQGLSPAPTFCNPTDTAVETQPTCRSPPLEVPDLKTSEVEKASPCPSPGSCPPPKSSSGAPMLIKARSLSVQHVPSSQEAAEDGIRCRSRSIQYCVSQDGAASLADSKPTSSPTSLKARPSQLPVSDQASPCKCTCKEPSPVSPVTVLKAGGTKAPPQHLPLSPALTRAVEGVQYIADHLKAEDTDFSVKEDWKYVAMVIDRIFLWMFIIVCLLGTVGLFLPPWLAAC
Chain of Neuronal acetylcholine receptor; alpha4/beta4 (P12392 whole entry): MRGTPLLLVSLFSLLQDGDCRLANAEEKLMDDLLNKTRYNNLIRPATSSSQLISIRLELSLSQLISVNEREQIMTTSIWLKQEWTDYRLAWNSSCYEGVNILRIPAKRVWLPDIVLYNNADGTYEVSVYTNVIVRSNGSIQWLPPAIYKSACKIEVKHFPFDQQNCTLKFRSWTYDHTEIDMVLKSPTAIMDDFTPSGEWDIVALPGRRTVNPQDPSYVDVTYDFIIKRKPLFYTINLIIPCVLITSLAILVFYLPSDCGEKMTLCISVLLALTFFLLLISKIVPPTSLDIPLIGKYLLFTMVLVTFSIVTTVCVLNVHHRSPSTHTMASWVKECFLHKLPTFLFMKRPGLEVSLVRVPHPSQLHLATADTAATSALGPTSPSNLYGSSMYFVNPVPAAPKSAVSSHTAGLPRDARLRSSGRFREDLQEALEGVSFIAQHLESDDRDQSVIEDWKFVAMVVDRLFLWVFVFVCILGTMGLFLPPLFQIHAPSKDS

[4] = target: T1, Neuronal acetylcholine receptor; alpha3/beta4 (Rattus norvegicus, UniProt P04757+P12392); experiment: Displacement of [3H]epibatidine from rat recombinant alpha-3-beta-4 nAChR expressed in HEK293 cells; type: cell-based
T1 sequence (P04757 whole entry): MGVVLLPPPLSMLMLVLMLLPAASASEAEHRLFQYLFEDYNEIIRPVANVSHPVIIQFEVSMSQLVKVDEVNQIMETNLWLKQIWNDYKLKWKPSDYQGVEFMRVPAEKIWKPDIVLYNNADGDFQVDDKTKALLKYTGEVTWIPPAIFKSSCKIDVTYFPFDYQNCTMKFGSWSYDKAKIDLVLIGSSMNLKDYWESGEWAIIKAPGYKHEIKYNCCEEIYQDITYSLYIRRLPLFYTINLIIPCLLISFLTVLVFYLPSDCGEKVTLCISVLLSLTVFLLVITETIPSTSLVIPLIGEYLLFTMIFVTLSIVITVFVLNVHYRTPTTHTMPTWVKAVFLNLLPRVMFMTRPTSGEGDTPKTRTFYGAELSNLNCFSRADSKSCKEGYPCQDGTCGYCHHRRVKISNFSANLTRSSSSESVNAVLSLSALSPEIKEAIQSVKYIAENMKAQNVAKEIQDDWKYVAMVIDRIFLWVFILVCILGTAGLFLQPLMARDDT
T1 sequence (P12392 whole entry): as the sequence (P12392 whole entry) above

[5] = target: Neuronal acetylcholine receptor subunit alpha-7 (Rattus norvegicus, UniProt Q05941); experiment: Displacement of [3H]MLA from rat alpha-7 nAChR/mouse 5HT3A chimera expressed in human tsA-201 cells
Chain of Neuronal acetylcholine receptor subunit alpha-7 (Rattus norvegicus, UniProt Q05941) (Q05941 23-502 limits assumed): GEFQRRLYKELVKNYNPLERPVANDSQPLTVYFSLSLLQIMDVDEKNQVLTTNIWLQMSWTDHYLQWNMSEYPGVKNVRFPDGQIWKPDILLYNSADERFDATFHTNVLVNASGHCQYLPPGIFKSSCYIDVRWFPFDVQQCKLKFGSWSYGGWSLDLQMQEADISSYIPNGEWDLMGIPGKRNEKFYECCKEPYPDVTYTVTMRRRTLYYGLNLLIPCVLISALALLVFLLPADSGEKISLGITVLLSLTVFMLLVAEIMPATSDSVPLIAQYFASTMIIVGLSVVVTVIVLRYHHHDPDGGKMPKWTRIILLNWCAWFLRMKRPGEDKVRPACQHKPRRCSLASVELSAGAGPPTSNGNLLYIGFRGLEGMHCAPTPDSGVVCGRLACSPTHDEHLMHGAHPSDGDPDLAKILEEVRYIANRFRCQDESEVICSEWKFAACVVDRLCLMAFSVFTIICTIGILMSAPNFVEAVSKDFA

[6] = target: T1, Neuronal acetylcholine receptor; alpha3/beta4; experiment: Agonist activity at rat alpha-3-beta-4 nAChR expressed in HEK293 cells by FMP assay; type: functional, cell-based
Procedure, shortened: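 Stable HEK293 line; cells plated 16-24 h, washed, then loaded 30 min at 37 °C with FMP dye in Krebs buffer pH 7.4. Concentration-response curves used maximal responses, fitted to a Hill equation for EC50 and Rmax. Run in duplicate, at least three times.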

[7] = target: T2, Neuronal acetylcholine receptor; alpha3/beta4 (Homo sapiens, UniProt P30926+P32297); experiment: Agonist activity at human alpha-3-beta-4 nAChR expressed in Xenopus oocytes by two-electrode voltage clamp technique; type: functional, cell-based, Oocyte
T2 sequence (P30926 whole entry): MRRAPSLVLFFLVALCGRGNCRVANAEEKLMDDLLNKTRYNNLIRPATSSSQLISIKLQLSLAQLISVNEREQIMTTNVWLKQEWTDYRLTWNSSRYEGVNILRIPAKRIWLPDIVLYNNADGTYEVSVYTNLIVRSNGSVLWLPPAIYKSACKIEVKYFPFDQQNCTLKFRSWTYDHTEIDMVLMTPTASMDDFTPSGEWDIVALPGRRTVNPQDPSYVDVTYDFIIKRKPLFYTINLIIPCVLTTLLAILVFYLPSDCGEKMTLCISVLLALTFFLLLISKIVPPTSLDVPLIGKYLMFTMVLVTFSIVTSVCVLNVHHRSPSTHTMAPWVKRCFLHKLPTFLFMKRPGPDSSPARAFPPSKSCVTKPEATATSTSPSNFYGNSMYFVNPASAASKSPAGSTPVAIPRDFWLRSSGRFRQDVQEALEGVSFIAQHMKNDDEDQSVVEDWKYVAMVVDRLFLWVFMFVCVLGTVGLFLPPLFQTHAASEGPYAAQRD
T2 sequence (P32297 whole entry): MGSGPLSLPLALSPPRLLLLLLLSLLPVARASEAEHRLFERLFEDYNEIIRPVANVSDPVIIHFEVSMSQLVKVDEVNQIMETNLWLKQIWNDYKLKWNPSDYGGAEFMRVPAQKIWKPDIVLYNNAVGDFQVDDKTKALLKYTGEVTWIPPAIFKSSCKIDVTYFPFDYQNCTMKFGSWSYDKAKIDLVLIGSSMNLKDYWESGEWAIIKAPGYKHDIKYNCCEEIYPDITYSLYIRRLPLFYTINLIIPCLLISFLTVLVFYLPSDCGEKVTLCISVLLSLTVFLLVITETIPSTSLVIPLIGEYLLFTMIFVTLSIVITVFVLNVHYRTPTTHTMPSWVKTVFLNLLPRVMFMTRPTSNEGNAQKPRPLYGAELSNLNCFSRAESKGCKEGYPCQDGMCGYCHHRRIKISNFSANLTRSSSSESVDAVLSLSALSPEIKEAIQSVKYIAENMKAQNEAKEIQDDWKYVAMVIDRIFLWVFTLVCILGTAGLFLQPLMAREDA
Procedure, shortened: (§1)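 Defolliculated Xenopus oocytes received 40-50 ng total cRNA of human α7, α3+β4 (1:1) or α4+β2 and were kept at 17 °C. Two-electrode clamp at -60 mV used 3 M KCl electrodes in Oocyte Ringer's pH 7.4, with 12 s agonist pulses 5 min apart at 2.5 mL/min. Peak current was normalized to saturating ACh in the same oocyte (10 mM α7; 1 mM α3β4, α4β2).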

[8] = target: T3, Neuronal acetylcholine receptor; alpha4/beta2 (Homo sapiens, UniProt P17787+P43681); experiment: Agonist activity at human alpha-4-beta-2 nAChR expressed in Xenopus oocytes by two-electrode voltage clamp technique relative to acetylcholine; type: functional, cell-based; details: Oocyte; procedure, shortened: as §1
[9] = target: T3, Neuronal acetylcholine receptor; alpha4/beta2; experiment: Agonist activity at human alpha-4-beta-2 nAChR expressed in Xenopus oocytes by two-electrode voltage clamp technique; type: functional, cell-based, Oocyte; procedure, shortened: as §1
[10] = target: T2, Neuronal acetylcholine receptor; alpha3/beta4; experiment: Agonist activity at human alpha3beta4 nAChR expressed in Xenopus oocytes by two-electrode voltage clamp technique at 320 uM relative to acetylcholine; type: functional, cell-based; details: Oocyte; procedure, shortened: as §1
[11] = target: T4, Neuronal acetylcholine receptor subunit alpha-7 (Homo sapiens, UniProt P36544); experiment: Agonist activity at human alpha-7 nAChR expressed in Xenopus oocytes by two-electrode voltage clamp technique; type: functional, cell-based, Oocyte; procedure, shortened: as §1
T4 sequence (P36544 whole entry): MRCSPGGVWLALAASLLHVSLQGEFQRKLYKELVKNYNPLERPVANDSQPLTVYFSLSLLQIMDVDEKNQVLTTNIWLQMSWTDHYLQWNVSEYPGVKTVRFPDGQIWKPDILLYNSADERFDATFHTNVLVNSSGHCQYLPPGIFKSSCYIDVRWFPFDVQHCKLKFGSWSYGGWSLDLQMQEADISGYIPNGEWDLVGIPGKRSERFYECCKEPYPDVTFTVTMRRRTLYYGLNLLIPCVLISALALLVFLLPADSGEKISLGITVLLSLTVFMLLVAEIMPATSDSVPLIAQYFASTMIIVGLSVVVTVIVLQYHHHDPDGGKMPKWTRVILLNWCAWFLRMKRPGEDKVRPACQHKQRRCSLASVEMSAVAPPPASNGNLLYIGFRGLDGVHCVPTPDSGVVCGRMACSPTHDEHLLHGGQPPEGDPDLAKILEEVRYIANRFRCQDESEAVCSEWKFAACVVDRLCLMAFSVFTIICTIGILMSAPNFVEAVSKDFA

[12] = target: T4, Neuronal acetylcholine receptor subunit alpha-7; experiment: Agonist activity at human alpha-7 nAChR expressed in Xenopus oocytes by two-electrode voltage clamp technique at 320 uM relative to acetylcholine; type: functional, cell-based; details: Oocyte; procedure, shortened: as §1

Chain of Neuronal acetylcholine receptor; alpha4/beta2 (Rattus norvegicus, UniProt P09483+P12390) (P09483 whole entry): as the sequence (P09483 whole entry) above
Chain of Neuronal acetylcholine receptor; alpha4/beta2 (Rattus norvegicus, UniProt P09483+P12390) (P12390 whole entry): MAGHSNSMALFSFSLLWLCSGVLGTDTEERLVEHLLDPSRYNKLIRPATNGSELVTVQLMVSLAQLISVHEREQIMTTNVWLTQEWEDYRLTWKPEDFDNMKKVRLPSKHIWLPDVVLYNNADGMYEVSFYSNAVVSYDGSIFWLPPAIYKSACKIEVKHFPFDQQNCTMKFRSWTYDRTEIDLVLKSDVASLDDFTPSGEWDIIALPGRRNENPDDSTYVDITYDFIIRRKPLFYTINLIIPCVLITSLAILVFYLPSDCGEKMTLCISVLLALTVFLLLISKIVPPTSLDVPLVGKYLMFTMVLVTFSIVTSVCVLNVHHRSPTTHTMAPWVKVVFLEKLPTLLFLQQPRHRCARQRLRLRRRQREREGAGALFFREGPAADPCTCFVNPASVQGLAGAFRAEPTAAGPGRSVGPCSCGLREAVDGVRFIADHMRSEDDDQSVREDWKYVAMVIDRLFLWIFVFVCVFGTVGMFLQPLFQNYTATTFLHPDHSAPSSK

Row | SMILES | Ki [1] | Activity [2] | Ki [3] | Ki [4] | Ki [5] | EC50 ([6]; read-out: EC50) | EC50 ([7]; read-out: EC50) | EC50 ([7]; read-out: pEC50 (converted)) | Activity [8] | EC50 [9] | Activity [10] | Ki ([6]; read-out: Ki) | Ki ([6]; read-out: pKi (converted)) | EC50 ([6]; read-out: pEC50 (converted)) | EC50 ([11]; read-out: EC50) | EC50 ([11]; read-out: pEC50 (converted)) | Activity [12]
1 | CC(CCOC(=O)N1CC(F)(F)C1)N(C)C (configuration not stated) | 0.058 µM | 75% | 1.6 µM |  |  |  |  |  |  |  |  |  |  |  |  |  | 
2 | CC(=O)OCCC(C)N(C)C (configuration not stated) | 0.065 µM | 97% | 0.37 µM | 4.1 µM | > 1000 µM | 23 µM |  |  |  |  |  |  |  |  |  |  | 
3 | CC(CCOC(=O)N1CCC1)N(C)C (configuration not stated) | 0.0051 µM | 106% | 0.19 µM | 11 µM |  |  | > 320 µM | > 316 µM | 66% | 7.1 µM | 23% | 0.023 µM | 25.1 µM |  |  |  | 
4 | CC(CCOC(=O)C1CCC1)N(C)C (configuration not stated) | 0.1 µM | 85% | 0.46 µM | 3.5 µM | 290 µM | 8.5 µM |  |  |  |  |  |  |  |  |  |  | 
5 | CC(CCOC(=O)N1CCCCC1)N(C)C (configuration not stated) | 0.091 µM |  | 0.35 µM | 2.6 µM |  |  |  |  |  |  |  |  |  |  |  |  | 
6 | CC1CN(C(=O)OCC[C@@H](C)N(C)C)C1 | 0.00091 µM |  | 0.18 µM | 19 µM |  |  |  |  |  |  |  |  |  |  |  |  | 
7 | CC(CCOC(=O)N(C)C)N(C)C (configuration not stated) | 0.02 µM | 105% | 0.15 µM | 0.42 µM | > 1000 µM |  |  |  |  |  |  | 0.0077 µM | 7.94 µM |  |  |  | 
8 | CC(CCOC(=O)c1ccccc1)N(C)C (configuration not stated) | 0.32 µM |  | 10 µM | 100 µM | 190 µM |  |  |  |  |  |  |  |  |  |  |  | 
9 | CC(CCOC(=O)N1CCCC1)N(C)C (configuration not stated) | 0.21 µM |  | 2.2 µM | 25 µM |  |  |  |  |  |  |  |  |  |  |  |  | 
10 | CC(CCOC(=O)n1cccc1)N(C)C (configuration not stated) | 0.31 µM | 27% | 11 µM | 100 µM | > 1000 µM |  |  |  |  |  |  | 0.1 µM | 316 µM |  |  |  | 
11 | CC(CCOC(=O)N1CC(C)(C)C1)N(C)C (configuration not stated) | 0.058 µM | 43% | 0.72 µM | 300 µM |  |  |  |  |  |  |  | 0.3 µM | 316 µM |  |  |  | 
12 | CC(CCOC(=O)C1CC1)N(C)C (configuration not stated) | 0.0038 µM | 105% | 0.26 µM | 4.2 µM | 280 µM |  |  |  |  |  |  |  |  | 7.94 µM |  |  | 
13 | CC1CN(C(=O)OCCC(C)N(C)C)C1 (configuration not stated) | 0.0021 µM | 91% | 0.26 µM | 23 µM | > 1000 µM |  | > 320 µM | > 316 µM | 9.5% | 85 µM | 12% | 0.048 µM | 50.1 µM |  | > 320 µM | > 316 µM | 0.9%
14 | CC(CCOC(=O)N1CCC1C)N(C)C (configuration not stated) | 0.015 µM | 89% | 0.23 µM | 2.5 µM | > 1000 µM |  |  |  |  |  |  | 0.0054 µM | 5.01 µM |  |  |  | 
15 | CC1CN(C(=O)OCC[C@H](C)N(C)C)C1 | 0.057 µM |  | 7.1 µM | 100 µM |  |  |  |  |  |  |  |  |  |  |  |  | 
16 | CC(C)C(=O)OCCC(C)N(C)C (configuration not stated) | 0.03 µM | 100% | 0.76 µM | 8.5 µM | > 1000 µM | 24 µM |  |  |  |  |  |  |  |  |  |  | 
17 | CC(CCOC(=O)N1CCC1(C)C)N(C)C (configuration not stated) | 0.21 µM | 90% | 3.2 µM | 25 µM |  |  |  |  |  |  |  | 0.051 µM | 50.1 µM |  |  |  | 
